Measured values taken from ChEMBL document CHEMBL1629431, “Synthesis and antitumor activity of some 2, 3-disubstituted quinazolin-4(3H)-ones and 4, 6- disubstituted- 1, 2, 3, 4-tetrahydroquinazolin-2H-ones” (2010).

Assays:
Type in all cases: functional
A549 = assay: Growth inhibition of human A549 cells at 10 uM after 48 hrs by coulter counter method; conditions: A549, 48 h, read-out: GI
Outline: (§1)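 Single high-dose NCI 60-cell-line panel screen across nine tumor subpanels. Test solutions (0.2 mL) were added in duplicate to wells holding 1.8 mL of culture at 6 × 10⁴ cells/mL. Controls got PBS and DMSO at identical dilutions. Incubation was 48 h at 37 °C in humidified 5% CO₂. Cells were diluted 10-fold in saline, Coulter-counted and dilution-corrected. Results were expressed as percent growth inhibition versus control.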

U-251 = assay: Growth inhibition of human U251 cells at 10 uM after 48 hrs by coulter counter method; conditions: U-251, 48 h, read-out: GI; outline: as §1
IGROV-1 = assay: Growth inhibition of human IGROV1 cells at 10 uM after 48 hrs by coulter counter method; conditions: IGROV-1, 48 h, read-out: GI; outline: as §1
SF-539 = assay: Growth inhibition of human SF539 cells at 10 uM after 48 hrs by coulter counter method; conditions: SF-539, 48 h, read-out: GI; outline: as §1
HL-60(TB) = assay: Growth inhibition of human HL-60(TB) cells at 10 uM after 48 hrs by coulter counter method; conditions: HL-60, 48 h, read-out: GI
Outline: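 Part of the NCI 60-cell-line single-high-dose panel. Cells were seeded at 6 × 10⁴ cells/mL with test solution in duplicate wells, alongside PBS/DMSO controls at identical dilutions. Plates were held 48 h at 37 °C in a humidified 5% CO₂ incubator. Cells were then diluted 10-fold in saline and counted by Coulter counter, with counts corrected for dilution. Results are percent growth of treated cells, reported as GI %.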

CAKI-1 = assay: Growth inhibition of human Caki1 cells at 10 uM after 48 hrs by coulter counter method; conditions: CAKI-1, 48 h, read-out: GI; outline: as §1
NCI-H522 = assay: Growth inhibition of human NCI-H522 cells at 10 uM after 48 hrs by coulter counter method; conditions: NCI-H522, 48 h, read-out: GI; outline: as §1
COLO 205 = assay: Growth inhibition of human COLO205 cells at 10 uM after 48 hrs by coulter counter method; conditions: COLO 205, 48 h, read-out: GI; outline: as §1
KM12 = assay: Growth inhibition of human KM12 cells at 10 uM after 48 hrs by coulter counter method; conditions: KM12, 48 h, read-out: GI; outline: as §1
NCI-H226 = assay: Growth inhibition of human NCI-H226 cells at 10 uM after 48 hrs by coulter counter method; conditions: NCI-H226, 48 h, read-out: GI; outline: as §1
SK-OV-3 = assay: Growth inhibition of human SKOV3 cells at 10 uM after 48 hrs by coulter counter method; conditions: SK-OV-3, 48 h, read-out: GI; outline: as §1
MDA-MB-468 = assay: Growth inhibition of human MDA-MB-468 cells at 10 uM after 48 hrs by coulter counter method; conditions: MDA-MB-468, 48 h, read-out: GI; outline: as §1
SF-268 = assay: Growth inhibition of human SF268 cells at 10 uM after 48 hrs by coulter counter method; conditions: SF-268, 48 h, read-out: GI; outline: as §1
SK-MEL-28 = assay: Growth inhibition of human SK-MEL-28 cells at 10 uM after 48 hrs by coulter counter method; conditions: SK-MEL-28, 48 h, read-out: GI; outline: as §1
M14 = assay: Growth inhibition of human M14 cells at 10 uM after 48 hrs by coulter counter method; conditions: M14, 48 h, read-out: GI; outline: as §1
OVCAR-8 = assay: Growth inhibition of human OVCAR8 cells at 10 uM after 48 hrs by coulter counter method; conditions: OVCAR-8, 48 h, read-out: GI; outline: as §1
NCI-H23 = assay: Growth inhibition of human NCI-H23 cells at 10 uM after 48 hrs by coulter counter method; conditions: NCI-H23, 48 h, read-out: GI; outline: as §1
UACC-62 = assay: Growth inhibition of human UACC62 cells at 10 uM after 48 hrs by coulter counter method; conditions: UACC-62, 48 h, read-out: GI; outline: as §1
CCRF-CEM = assay: Growth inhibition of human CCRF-CEM cells at 10 uM after 48 hrs by coulter counter method; conditions: read-out: GI; outline: as §1
MCF7 = assay: Growth inhibition of human MCF7 cells at 10 uM after 48 hrs by coulter counter method; conditions: MCF7, 48 h, read-out: GI; outline: as §1
MOLT-4 = assay: Growth inhibition of human MOLT4 cells at 10 uM after 48 hrs by coulter counter method; conditions: MOLT-4, 48 h, read-out: GI; outline: as §1
SN12C = assay: Growth inhibition of human SN12C cells at 10 uM after 48 hrs by coulter counter method; conditions: read-out: GI; outline: as §1
MDA-MB-231 = assay: Growth inhibition of human MDA-MB-231 cells at 10 uM after 48 hrs by coulter counter method; conditions: MDA-MB-231, 48 h, read-out: GI; outline: as §1
SR = assay: Growth inhibition of human SR cells at 10 uM after 48 hrs by coulter counter method; conditions: read-out: GI; outline: as §1
SK-MEL-2 = assay: Growth inhibition of human SK-MEL-2 cells at 10 uM after 48 hrs by coulter counter method; conditions: SK-MEL-2, 48 h, read-out: GI; outline: as §1
HCT-116 = assay: Growth inhibition of human HCT116 cells at 10 uM after 48 hrs by coulter counter method; conditions: HCT-116, 48 h, read-out: GI; outline: as §1
SNB-75 = assay: Growth inhibition of human SNB75 cells at 10 uM after 48 hrs by coulter counter method; conditions: SNB-75, 48 h, read-out: GI; outline: as §1
K562 = assay: Growth inhibition of human K562 cells at 10 uM after 48 hrs by coulter counter method; conditions: K562, 48 h, read-out: GI; outline: as §1
OVCAR-4 = assay: Growth inhibition of human OVCAR4 cells at 10 uM after 48 hrs by coulter counter method; conditions: OVCAR-4, 48 h, read-out: GI; outline: as §1
[1] = Growth inhibition of human Hs 578T cells at 10 uM after 48 hrs by coulter counter method; conditions: read-out: GI; outline: as §1
PC-3 = assay: Growth inhibition of human PC3 cells at 10 uM after 48 hrs by coulter counter method; conditions: PC-3, 48 h, read-out: GI; outline: as §1
UO-31 = assay: Growth inhibition of human UO31 cells at 10 uM after 48 hrs by coulter counter method; conditions: UO-31, 48 h, read-out: GI; outline: as §1
T47D = assay: Growth inhibition of human T47D cells at 10 uM after 48 hrs by coulter counter method; conditions: read-out: GI; outline: as §1
786-0 = assay: Growth inhibition of human 786-0 cells at 10 uM after 48 hrs by coulter counter method; conditions: 786-0, 48 h, read-out: GI; outline: as §1
HOP-92 = assay: Growth inhibition of human HOP92 cells at 10 uM after 48 hrs by coulter counter method; conditions: HOP-92, 48 h, read-out: GI; outline: as §1

SMILES	inhibition of growth at 10 µM (U-251)	inhibition of growth at 10 µM (IGROV-1)	inhibition of growth at 10 µM (SF-539)	inhibition of growth at 10 µM (HL-60(TB))	inhibition of growth at 10 µM (NCI-H522)	inhibition of growth at 10 µM (COLO 205)	inhibition of growth at 10 µM (KM12)	inhibition of growth at 10 µM (NCI-H226)	inhibition of growth at 10 µM (SK-OV-3)	inhibition of growth at 10 µM (MDA-MB-468)	inhibition of growth at 10 µM (SF-268)	inhibition of growth at 10 µM (SK-MEL-28)	inhibition of growth at 10 µM (M14)	inhibition of growth at 10 µM (NCI-H23)	inhibition of growth at 10 µM (UACC-62)	inhibition of growth at 10 µM (MCF7)	inhibition of growth at 10 µM (MOLT-4)	inhibition of growth at 10 µM (SN12C)	inhibition of growth at 10 µM (MDA-MB-231)	inhibition of growth at 10 µM (SR)	other results
COc1ccc(-n2c(SC)nc3ccccc3c2=O)cc1	30%	30%	30%	30%	30%	30%	30%	30%	30%	30%	30%	30%	30%	30%	30%	30%	30%	30%	30%	30%	inhibition of growth at 10 µM (A549): 30%; inhibition of growth at 10 µM (CAKI-1): 30%; inhibition of growth at 10 µM (OVCAR-8): 30%; inhibition of growth at 10 µM (CCRF-CEM): 30%; inhibition of growth at 10 µM (SK-MEL-2): 30%; inhibition of growth at 10 µM (HCT-116): 30%; inhibition of growth at 10 µM (SNB-75): 30%; inhibition of growth at 10 µM (K562): 30.1%; inhibition of growth at 10 µM (OVCAR-4): 30%; inhibition of growth at 10 µM [1]: 30%; inhibition of growth at 10 µM (PC-3): 30%; inhibition of growth at 10 µM (UO-31): 30%; inhibition of growth at 10 µM (T47D): 30%; inhibition of growth at 10 µM (786-0): 30%
COc1ccc(C(=O)CSc2nc3ccccc3c(=O)n2-c2ccc(Cl)cc2)cc1	65.1%	48.9%	48.6%	30%	< 30%	48.9%	30%	30%	44.7%	35.4%	48.8%	37.3%	38.4%	30%	42.2%	30%	30%	30%	40.9%	30%	inhibition of growth at 10 µM (OVCAR-8): 76.2%; inhibition of growth at 10 µM (SK-MEL-2): 34.2%; inhibition of growth at 10 µM (HCT-116): 30%; inhibition of growth at 10 µM (SNB-75): 71.1%; inhibition of growth at 10 µM (OVCAR-4): 53.5%; inhibition of growth at 10 µM [1]: 30%; inhibition of growth at 10 µM (PC-3): 30%; inhibition of growth at 10 µM (UO-31): 37.2%; inhibition of growth at 10 µM (T47D): 30%; inhibition of growth at 10 µM (786-0): 41.3%
COc1ccc(-c2nnc(Nc3nc4ccccc4c(=O)n3-c3ccccc3)s2)cc1	30%	30%	30%	30%	30%	58.9%	30%	30%	30%	30%	30%	30%	30%	30%	30%	30%	30%	30%	30%	30%	inhibition of growth at 10 µM (A549): 30%; inhibition of growth at 10 µM (CAKI-1): 30%; inhibition of growth at 10 µM (HOP-92): 30%; inhibition of growth at 10 µM (CCRF-CEM): 30%; inhibition of growth at 10 µM (SK-MEL-2): 30%; inhibition of growth at 10 µM (HCT-116): 30%; inhibition of growth at 10 µM (SNB-75): 30%; inhibition of growth at 10 µM (K562): 30%; inhibition of growth at 10 µM (OVCAR-4): 30%; inhibition of growth at 10 µM [1]: 30%; inhibition of growth at 10 µM (PC-3): 30%; inhibition of growth at 10 µM (UO-31): 30%; inhibition of growth at 10 µM (T47D): 30%; inhibition of growth at 10 µM (786-0): 30%
